How the values were obtained:
Assay type in all cases: functional
[1] = Cytotoxicity against human NCI-ADR-RES cells by SRB assay
In short: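 NCI-60 panel screen; 5-dose testing giving GI50 per cell line, plus a single 10 µM one-dose test. Method details not given beyond the NCI screen.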

786-0 [2] = assay: Cytotoxicity against human 786-0 cells by SRB assay
[3] = Cytotoxicity against human Hs578T cells by SRB assay; conditions: Hs-578T
In short: (§1)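 Measured in the NCI-60 human tumour cell line panel using five-dose testing. Growth was recorded at each dose for each cell line, and a GI50 was derived for each line.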

RPMI-8226 = assay: Cytotoxicity against human RPMI8226 cells assessed as cell growth at 0.005 uM by SRB assay; conditions: read-out: Activity
HCT-116 = assay: Cytotoxicity against human HCT116 cells assessed as cell growth at 0.005 uM by SRB assay; conditions: read-out: Activity; in short: as §1
SNB-75 = assay: Cytotoxicity against human SNB75 cells assessed as cell growth at 0.005 uM by SRB assay; conditions: read-out: Activity
M14 = assay: Cytotoxicity against human M14 cells assessed as cell growth at 0.005 uM by SRB assay; conditions: read-out: Activity
OVCAR-5 = assay: Cytotoxicity against human OVCAR5 cells assessed as cell growth at 0.005 uM by SRB assay; conditions: read-out: Activity
OVCAR-8 = assay: Cytotoxicity against human OVCAR8 cells assessed as cell growth at 0.005 uM by SRB assay; conditions: read-out: Activity
[4] = Cytotoxicity against human NCI-ADR-RES cells assessed as cell growth at 0.005 uM by SRB assay; conditions: read-out: Activity
NCI-H226 [5] = assay: Cytotoxicity against human NCI-H226 cells assessed as cell growth at 0.05 uM by SRB assay; conditions: read-out: Activity
SW-620 = assay: Cytotoxicity against human SW620 cells assessed as cell growth at 0.05 uM by SRB assay; conditions: read-out: Activity
UACC-62 = assay: Cytotoxicity against human UACC62 cells assessed as cell growth at 0.05 uM by SRB assay; conditions: read-out: Activity
SN12C = assay: Cytotoxicity against human SN12C cells assessed as cell growth at 0.05 uM by SRB assay; conditions: read-out: Activity
TK-10 = assay: Cytotoxicity against human TK10 cells assessed as cell growth at 0.05 uM by SRB assay; conditions: read-out: Activity
SK-MEL-5 = assay: Cytotoxicity against human SK-MEL-5 cells assessed as cell growth at 0.5 uM by SRB assay; conditions: read-out: Activity
DU-145 [6] = assay: Cytotoxicity against human DU145 cells assessed as cell growth at 0.5 uM by SRB assay; conditions: read-out: Activity; in short: as §1
CCRF-CEM = assay: Cytotoxicity against human CCRF-CEM cells assessed as cell growth at 5 uM by SRB assay; conditions: read-out: Activity
MOLT-4 = assay: Cytotoxicity against human MOLT4 cells assessed as cell growth at 5 uM by SRB assay; conditions: read-out: Activity
A549 = assay: Cytotoxicity against human A549/ATCC cells assessed as cell growth at 5 uM by SRB assay; conditions: read-out: Activity
COLO 205 = assay: Cytotoxicity against human COLO205 cells assessed as cell growth at 5 uM by SRB assay; conditions: read-out: Activity
[7] = Cytotoxicity against human NCI-ADR-RES cells assessed as cell growth at 5 uM by SRB assay; conditions: read-out: Activity
786-0 [8] = assay: Cytotoxicity against human 786-0 cells assessed as cell growth at 5 uM by SRB assay; conditions: read-out: Activity
DU-145 [9] = assay: Cytotoxicity against human DU145 cells assessed as cell growth at 5 uM by SRB assay; conditions: read-out: Activity; in short: as §1
T47D = assay: Cytotoxicity against human T47D cells assessed as cell growth at 5 uM by SRB assay; conditions: read-out: Activity
NCI-H226 [10] = assay: Cytotoxicity against human NCI-H226 cells assessed as cell growth at 50 uM by SRB assay; conditions: read-out: Activity
[11] = read-out: pLC50 (the source's name) (converted)
[12] = read-out: LC50 (the source's name)

Molecule `COc1cc([C@@H]2c3cc4c(cc3[C@@H](NC(=O)CN3CCN(CCCCCCCCCCN5CCN(CC(=O)N[C@@H]6c7cc8c(cc7[C@@H](c7cc(OC)c(O)c(OC)c7)[C@H]7C(=O)OC[C@@H]76)OCO8)CC5)CC3)[C@H]3COC(=O)[C@H]23)OCO4)cc(OC)c1O` has a TGI ([1]; read-out: TGI) of over 50 µM, a GI50 ([1]; read-out: pGI50 (converted)) of 6.46 µM and a CC50 [1, 11] of over 50.1 µM. The TGI ([1]; read-out: pTGI) was over 50.1 µM, the GI50 (786-0 [2]; read-out: GI50) was 0.209 µM and the CC50 (786-0 [2]; [12]) was 18.7 µM. The TGI (786-0 [2]; read-out: TGI) was 2.34 µM, the GI50 (786-0 [2]; read-out: pGI50 (converted)) was 0.209 µM and the CC50 (786-0 [2]; [11]) was 18.6 µM. The TGI (786-0 [2]; read-out: pTGI (converted)) was 2.34 µM, the GI50 ([3]; read-out: GI50) was 2.8 µM and the CC50 [3, 12] was over 50 µM. For the same molecule, the TGI ([3]; read-out: TGI) was 22.2 µM, the GI50 ([3]; read-out: pGI50 (converted)) was 2.82 µM and the CC50 [3, 11] was over 50.1 µM. For the same molecule, the TGI ([3]; read-out: pTGI (converted)) was 22.4 µM, the growth at 0.005 µM (RPMI-8226) was 89% and the growth at 0.005 µM (HCT-116) was 99%. For the same molecule, the growth at 0.005 µM (SNB-75) was 95%, the growth at 0.005 µM (M14) was 94% and the growth at 0.005 µM (OVCAR-5) was 95%. It also gave a growth at 0.005 µM (OVCAR-8) of 101%, a growth at 0.005 µM [4] of 97% and a growth at 0.05 µM (NCI-H226 [5]) of 83%. The growth at 0.05 µM (SW-620) was 75%, the growth at 0.05 µM (UACC-62) was 90% and the growth at 0.05 µM (SN12C) was 80%. The growth at 0.05 µM (TK-10) was 91%, the growth at 0.5 µM (SK-MEL-5) was 83% and the growth at 0.5 µM (DU-145 [6]) was 22%. It also gave a growth at 5 µM (CCRF-CEM) of -10%, a growth at 5 µM (MOLT-4) of -46% and a growth at 5 µM (A549) of -29%. The growth at 5 µM (COLO 205) was -13%, the growth at 5 µM [7] was 53% and the growth at 5 µM (786-0 [8]) was -13%. The growth at 5 µM (DU-145 [9]) was -7%, the growth at 5 µM (T47D) was 16% and the growth at 50 µM (NCI-H226 [10]) was -95%.
